From ChEMBL document CHEMBL1208778, “Synthesis and anti-cancer activity of chalcone linked imidazolones” (2010)
Activity calls are given as the source filed them. The rule behind the calls is not given here.

Experiments:
MCF7 [1] = experiment: Cell cycle arrest in human MCF7 cells assessed as accumulation at G1 phase at 30 uM after 24 hrs by FACS analysis; assay type: functional
How it was run: (§1)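 MCF-7 cells were treated at 30 µM for 24 h alongside a DMSO control. Fractions in G0, G1, S and G2/M phases were measured by FACS, and values are means of three experiments.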

MCF7 [2] = experiment: Cell cycle arrest in human MCF7 cells assessed as accumulation at S phase at 10 uM after 24 hrs by FACS analysis; assay type: functional
How it was run: (§2)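 MCF-7 breast carcinoma cells were exposed to 10 µM test compound for 24 h, with DMSO as the vehicle control. Cell-cycle distribution was read by FACS as the percentage of cells in G0, G1, S and G2/M.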

MCF7 [3] = experiment: Induction of apoptosis in human MCF7 cells assessed as […] in PARP cleavage at 30 uM after 24 hrs by Western blot analysis; assay type: functional, cell-based
How it was run: (§3)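 MCF-7 breast carcinoma cells were exposed to 30 µM compound for 24 h, with CA-4 as positive control. Cell lysates were then immunoblotted with antibodies to procaspase-7 and cleavage-specific PARP, using β-actin as loading control.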

MCF7 [4] = experiment: Induction of apoptosis in human MCF7 cells assessed as decrease in procaspase 7 level at 30 uM after 24 hrs by Western blot analysis; assay type: functional, cell-based; how it was run: as §3
MCF7 [5] = experiment: Cell cycle arrest in human MCF7 cells assessed as accumulation at S phase at 30 uM after 24 hrs by FACS analysis; assay type: functional; how it was run: as §1
MCF7 [6] = experiment: Cell cycle arrest in human MCF7 cells assessed as accumulation at G2/M phase at 30 uM after 24 hrs by FACS analysis; assay type: functional; how it was run: as §1
MCF7 [7] = experiment: Cell cycle arrest in human MCF7 cells assessed as accumulation at G1 phase at 10 uM after 24 hrs by FACS analysis; assay type: functional; how it was run: as §2
MCF7 [8] = experiment: Cell cycle arrest in human MCF7 cells assessed as accumulation at G2/M phase at 10 uM after 24 hrs by FACS analysis; assay type: functional; how it was run: as §2
MCF7 [9] = experiment: Cell cycle arrest in human MCF7 cells assessed as accumulation at G0 phase at 30 uM after 24 hrs by FACS analysis; assay type: functional; how it was run: as §1
MCF7 [10] = experiment: Cell cycle arrest in human MCF7 cells assessed as accumulation at G0 phase at 10 uM after 24 hrs by FACS analysis; assay type: functional; how it was run: as §2
U-251 = experiment: Growth inhibition of human U251 cells; assay type: functional
How it was run: (§4)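 Compounds that passed a preliminary screen were tested at five doses in the NCI (Bethesda) in vitro Anticancer Screen Program against a 53-line human tumour panel spanning leukemia, lung, colon, CNS, melanoma, ovarian, renal, prostate and breast. Growth inhibition is reported as GI50.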

RXF 393 = experiment: Growth inhibition of human RXF393 cells; assay type: functional
How it was run: (§5)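 Five-dose testing was run within the NCI (Bethesda) in vitro Anticancer Screen Program on a panel of 53 human tumour cell lines from nine cancer types. Growth inhibition is reported as GI50.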

NCI-H460 = experiment: Growth inhibition of human NCI-H460 cells; assay type: functional; how it was run: as §5
NCI-H23 = experiment: Growth inhibition of human NCI-H23 cells; assay type: functional; how it was run: as §5
NCI/ADR-RES = experiment: Growth inhibition of human NCI/ADR-RES cells; assay type: functional; how it was run: as §5
M14 = experiment: Growth inhibition of human M14 cells; assay type: functional; how it was run: as §5
COLO 205 = experiment: Growth inhibition of human COLO205 cells; assay type: functional; how it was run: as §5
SF-295 = experiment: Growth inhibition of human SF295 cells; assay type: functional; how it was run: as §5
TK-10 = experiment: Growth inhibition of human TK10 cells; assay type: functional; how it was run: as §4
HCC 2998 = experiment: Growth inhibition of human HCC2998 cells; assay type: functional; how it was run: as §5
A549 = experiment: Growth inhibition of human A549 cells; assay type: functional; how it was run: as §5
HCT-15 = experiment: Growth inhibition of human HCT15 cells; assay type: functional; how it was run: as §5
[11] = Growth inhibition of human Hs 578T cells; assay type: functional; how it was run: as §5
OVCAR-4 = experiment: Growth inhibition of human OVCAR4 cells; assay type: functional; how it was run: as §5
ACHN = experiment: Growth inhibition of human ACHN cells; assay type: functional; how it was run: as §5
MDA-MB-231 = experiment: Growth inhibition of human MDA-MB-231 cells; assay type: functional; how it was run: as §5
K562 = experiment: Growth inhibition of human K562 cells; assay type: functional; how it was run: as §5
786-0 = experiment: Growth inhibition of human 786-0 cells; assay type: functional; how it was run: as §5
A498 = experiment: Growth inhibition of human A498 cells; assay type: functional; how it was run: as §5
NCI-H226 = experiment: Growth inhibition of human NCI-H226 cells; assay type: functional; how it was run: as §5
KM12 = experiment: Growth inhibition of human KM12 cells; assay type: functional; how it was run: as §5
SNB-19 = experiment: Growth inhibition of human SNB19 cells; assay type: functional; how it was run: as §4
SK-MEL-28 = experiment: Growth inhibition of human SK-MEL-28 cells; assay type: functional; how it was run: as §5
HCT-116 = experiment: Growth inhibition of human HCT116 cells; assay type: functional; how it was run: as §5
OVCAR-8 = experiment: Growth inhibition of human OVCAR8 cells; assay type: functional; how it was run: as §5
NCI-H522 = experiment: Growth inhibition of human NCI-H522 cells; assay type: functional; how it was run: as §5
CAKI-1 = experiment: Growth inhibition of human Caki1 cells; assay type: functional; how it was run: as §5
SF-539 = experiment: Growth inhibition of human SF539 cells; assay type: functional; how it was run: as §5
MCF7 [12] = experiment: Growth inhibition of human MCF7 cells; assay type: functional; how it was run: as §5
BT-549 = experiment: Growth inhibition of human BT549 cells; assay type: functional; how it was run: as §5
SN12C = experiment: Growth inhibition of human SN12C cells; assay type: functional; how it was run: as §4
HOP-62 = experiment: Growth inhibition of human HOP62 cells; assay type: functional; how it was run: as §5
SK-OV-3 = experiment: Growth inhibition of human SKOV3 cells; assay type: functional; how it was run: as §4
NCI-H322M = experiment: Growth inhibition of human NCI-H322M cells; assay type: functional; how it was run: as §5
SK-MEL-2 = experiment: Growth inhibition of human SK-MEL-2 cells; assay type: functional; how it was run: as §5
OVCAR-5 = experiment: Growth inhibition of human OVCAR5 cells; assay type: functional; how it was run: as §5
OVCAR-3 = experiment: Growth inhibition of human OVCAR-3 cells; assay type: functional; how it was run: as §5
SF-268 = experiment: Growth inhibition of human SF268 cells; assay type: functional; how it was run: as §5
HOP-92 = experiment: Growth inhibition of human HOP92 cells; assay type: functional; how it was run: as §5
EKVX = experiment: Growth inhibition of human EKVX cells; assay type: functional; how it was run: as §5
HT-29 = experiment: Growth inhibition of human HT-29 cells; assay type: functional; how it was run: as §5
UACC-62 = experiment: Growth inhibition of human UACC62 cells; assay type: functional; how it was run: as §4
LOX IMVI = experiment: Growth inhibition of human LOXIMVI cells; assay type: functional; how it was run: as §5
T47D = experiment: Growth inhibition of human T47D cells; assay type: functional; how it was run: as §4
UACC-257 = experiment: Growth inhibition of human UACC257 cells; assay type: functional; how it was run: as §4
PC-3 = experiment: Growth inhibition of human PC3 cells; assay type: functional; how it was run: as §5
SW-620 = experiment: Growth inhibition of human SW620 cells; assay type: functional; how it was run: as §4
[13] = Growth inhibition of human RPMI8266 cells; assay type: functional; how it was run: as §5
SK-MEL-5 = experiment: Growth inhibition of human SK-MEL-5 cells; assay type: functional; how it was run: as §5
UO-31 = experiment: Growth inhibition of human UO31 cells; assay type: functional; how it was run: as §4
Malme-3M = experiment: Growth inhibition of human MALME-3M cells; assay type: functional; how it was run: as §5
SNB-75 = experiment: Growth inhibition of human SNB75 cells; assay type: functional; how it was run: as §4
MDA-MB-435 = experiment: Growth inhibition of human MDA-MB-435 cells; assay type: functional; how it was run: as §5

COc1cc(/C=C/C(=O)c2cccc(N)c2)cc(OC)c1OC
Activity (MCF7 [1]): 52.31%
Activity (MCF7 [2]): 14.96%
Activity (MCF7 [3]): inactive
Activity (MCF7 [4]): inactive
Activity (MCF7 [5]): 9.31%
Activity (MCF7 [6]): 15.8%
Activity (MCF7 [7]): 56.17%
Activity (MCF7 [8]): 23.57%
Activity (MCF7 [9]): 22.58%
Activity (MCF7 [10]): 2.87%

COc1cc(/C=C/C(=O)c2cccc(-n3cc(-c4ccc(Cl)cc4)[nH]c3=O)c2)ccc1O
GI50 (U-251): 2.23 µM
Activity (MCF7 [1]): 50.61%
GI50 (RXF 393): 6.4 µM
GI50 (NCI-H460): 3.9 µM
GI50 (NCI-H23): 3.18 µM
GI50 (NCI/ADR-RES): 2.28 µM
GI50 (M14): 2.86 µM
GI50 (COLO 205): 3.4 µM
GI50 (SF-295): 10.5 µM
Activity (MCF7 [2]): 18.1%
Activity (MCF7 [3]): Active
GI50 (TK-10): 4.67 µM
Activity (MCF7 [4]): Active
GI50 (HCC 2998): 1.85 µM
GI50 (A549): 6.78 µM
GI50 (HCT-15): 1.8 µM
Activity (MCF7 [5]): 6.17%
Activity (MCF7 [6]): 10.35%
GI50 [11]: 4.67 µM
GI50 (OVCAR-4): 4.64 µM
Activity (MCF7 [7]): 46.69%
Activity (MCF7 [8]): 31.65%
GI50 (ACHN): 2.19 µM
GI50 (MDA-MB-231): 3.87 µM
GI50 (K562): 1.42 µM
GI50 (786-0): 2.07 µM
GI50 (A498): 2.82 µM
GI50 (NCI-H226): 2.77 µM
GI50 (KM12): 1.48 µM
GI50 (SNB-19): 3.17 µM
GI50 (SK-MEL-28): 2.06 µM
GI50 (HCT-116): 1.46 µM
GI50 (OVCAR-8): 4.18 µM
GI50 (NCI-H522): 2.36 µM
Activity (MCF7 [9]): 32.89%
GI50 (CAKI-1): 2.64 µM
GI50 (SF-539): 1.78 µM
GI50 (MCF7 [12]): 2.3 µM
GI50 (BT-549): 2.52 µM
GI50 (SN12C): 2.87 µM
GI50 (HOP-62): 2.84 µM
GI50 (SK-OV-3): 3.19 µM
GI50 (NCI-H322M): 4.58 µM
GI50 (SK-MEL-2): 3.66 µM
GI50 (OVCAR-5): 2 µM
GI50 (OVCAR-3): 1.56 µM
GI50 (SF-268): 2.5 µM
GI50 (HOP-92): 1.26 µM
GI50 (EKVX): 9.61 µM
Activity (MCF7 [10]): 3.56%
GI50 (HT-29): 2.97 µM
GI50 (UACC-62): 2.74 µM
GI50 (LOX IMVI): 1.63 µM
GI50 (T47D): 3.09 µM
GI50 (UACC-257): 8.69 µM
GI50 (PC-3): 1.95 µM
GI50 (SW-620): 2 µM
GI50 [13]: 1.33 µM
GI50 (SK-MEL-5): 1.8 µM
GI50 (UO-31): 1.67 µM
GI50 (Malme-3M): 3.06 µM
GI50 (SNB-75): 2.75 µM
GI50 (MDA-MB-435): 2.25 µM
